Experimental data as given in ChEMBL document CHEMBL3352456, “Design, synthesis and biological activity of a novel Rutin analogue with improved lipid soluble properties” (Bioorg Med Chem, 2015).
Activity calls are given as the source filed them. The calls are words filed in the database; no cut-off is given here.

Columns and labels:
[1] = biological target: Nuclear factor NF-kappa-B complex (Homo sapiens) (UniProt Q00653+P19838+Q04206); test: Inhibition of NF-kappaB (unknown origin)/32P-labeled oligonucleotide interaction at 0.1 to 10 mM after 20 mins by electrophoretic mobility shift assay; format: protein-complex assay
Outline: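 Probe was a double-stranded 32P-labelled oligonucleotide (0.25 ng) in buffer of 10% glycerol, 0.05% NP-40, 10 mM Tris-HCl pH 7.5, 50 mM NaCl, 0.5 mM DTT and 10 mM MgCl2. Compound and probe were bound for 20 min at room temperature, then recombinant NF-kappaB p50 was added for a further 20 min. Samples were run on 6% polyacrylamide in 0.25× TBE at 200 V.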

Nannizzia gypsea [2] = test: Antifungal activity against Nannizzia gypsea (Bodin) Guiart et Grigoraki CBS 286.63 assessed as growth inhibition at 100 ug/ml measured on day 7 by sabouraud dextrose agar diffusion method relative to control; format: functional; conditions: (Bodin) Guiart et Grigoraki CBS 286.63, 168 h, read-out: GI
Outline: (§1)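 Dermatophyte strains kept on Sabouraud dextrose agar slants. Mycelium disks (10 mm) from a stationary-phase culture grown at 26 ± 1 °C on cellophane over SDA to log phase, then moved onto SDA containing compound added from DMSO stock at 45 °C (final DMSO 0.1%; DMSO-only controls). Colony diameter measured daily for 7 days. % inhibition = (dex − dex')/dex × 100. Three replicates per concentration; mean of three independent experiments.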

K562 [3] = test: Induction of apoptosis in human K562 cells assessed as early apoptotic cells at 10 uM after 3 days by Annexin-V staining-based assay (reference value: 5.41%); format: functional
Trichophyton violaceum [4] = test: Antifungal activity against Trichophyton violaceum Malmsten CBS 459.61 assessed as growth inhibition at 20 ug/ml measured on day 7 by sabouraud dextrose agar diffusion method relative to control; format: functional; conditions: Malmsten CBS 459.61, 168 h, read-out: GI; outline: as §1
Epidermophyton floccosum [5] = test: Antifungal activity against Epidermophyton floccosum (Hartz) Langeron and Milochevitch CBS 358.93 assessed as growth inhibition at 20 ug/ml measured on day 7 by sabouraud dextrose agar diffusion method relative to control; format: functional; outline: as §1
Nannizzia gypsea [6] = test: Antifungal activity against Nannizzia gypsea (Bodin) Guiart et Grigoraki CBS 286.63 assessed as growth inhibition at 20 ug/ml measured on day 7 by sabouraud dextrose agar diffusion method relative to control; format: functional; conditions: (Bodin) Guiart et Grigoraki CBS 286.63, 168 h, read-out: GI; outline: as §1
Nannizzia gypsea [7] = test: Antifungal activity against Microsporum gypseum (Bodin) Guiart and Grigorakis IHME 3999 assessed as growth inhibition at 100 ug/ml measured on day 7 by sabouraud dextrose agar diffusion method relative to control; format: functional; conditions: (Bodin) Guiart and Grigorakis IHME 3999, 168 h, read-out: GI; outline: as §1
K562 [8] = test: Induction of apoptosis in human K562 cells assessed as late apoptotic cells at 10 uM after 3 days by Annexin-V staining-based assay (reference value: 5.96%); format: functional
Trichophyton rubrum [9] = test: Antifungal activity against Trichophyton rubrum (Castellani) Sabouraud IHME 4321 assessed as growth inhibition at 20 ug/ml measured on day 7 by sabouraud dextrose agar diffusion method relative to control; format: functional; conditions: (Castellani) Sabouraud IHME 4321, 168 h, read-out: GI; outline: as §1
K562 [10] = test: Induction of apoptosis in human K562 cells assessed as early apoptotic cells at 5 uM after 3 days by Annexin-V staining-based assay (reference value: 5.41%); format: functional
Paraphyton cookei [11] = test: Antifungal activity against Nannizzia cajetani Ajello CBS 495.70 assessed as growth inhibition at 100 ug/ml measured on day 7 by sabouraud dextrose agar diffusion method relative to control; format: functional; conditions: Ajello CBS 495.70, 168 h, read-out: GI; outline: as §1
K562 [12] = test: Induction of apoptosis in human K562 cells assessed as apoptotic cells at 10 uM after 3 days by Annexin-V staining-based assay (reference value: 11.37%); format: functional
K562 [13] = test: Antiproliferative activity against human K562 cells assessed as cell number after 3 days by Coulter counter; conditions: K562, 72 h
[14] = Antifungal activity against Microsporum canis Bodin CBS 4727 assessed as growth inhibition at 20 ug/ml measured on day 7 by sabouraud dextrose agar diffusion method relative to control; format: functional; outline: as §1
[15] = Antifungal activity against Microsporum canis Bodin CBS 4727 assessed as growth inhibition at 100 ug/ml measured on day 7 by sabouraud dextrose agar diffusion method relative to control; format: functional; outline: as §1
Nannizzia gypsea [16] = test: Antifungal activity against Microsporum gypseum (Bodin) Guiart and Grigorakis IHME 3999 assessed as growth inhibition at 20 ug/ml measured on day 7 by sabouraud dextrose agar diffusion method relative to control; format: functional; conditions: (Bodin) Guiart and Grigorakis IHME 3999, 168 h, read-out: GI; outline: as §1
K562 [17] = test: Induction of apoptosis in human K562 cells assessed as live cells at 5 uM after 3 days by Annexin-V staining-based assay (reference value: 87.33%); format: functional
K562 [18] = test: Induction of apoptosis in human K562 cells assessed as late apoptotic cells at 5 uM after 3 days by Annexin-V staining-based assay (reference value: 5.96%); format: functional
K562 [19] = test: Induction of apoptosis in human K562 cells assessed as live cells at 10 uM after 3 days by Annexin-V staining-based assay (reference value: 87.33%); format: functional
Trichophyton tonsurans [20] = test: Antifungal activity against Trichophyton tonsurans Malmsten CBS 483.76 assessed as growth inhibition at 20 ug/ml measured on day 7 by sabouraud dextrose agar diffusion method relative to control; format: functional; conditions: Malmsten CBS 483.76, 168 h, read-out: GI; outline: as §1
K562 [21] = test: Induction of apoptosis in human K562 cells assessed as dead cells at 10 uM after 3 days by Annexin-V staining-based assay (reference value: 1.29%); format: functional
[22] = Antioxidant activity assessed as inhibition of AAPH-induced peroxyl radical generation by oxygen radical absorbance capacity assay relative to trolox; format: physicochemical
Outline: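 Run at 37 °C and pH 7.4 with fluorescein (85 nM) as the probe and AAPH as the peroxyl radical source. Compounds were dissolved fresh in PBS. Fluorescence read at ex 485/em 538 nm every 5 min for up to 30 min after AAPH addition. Net area under the decay curve (blank minus sample) was calibrated against Trolox at 10–50 μM and given as Trolox equivalents.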

Paraphyton cookei [23] = test: Antifungal activity against Nannizzia cajetani Ajello CBS 495.70 assessed as growth inhibition at 20 ug/ml measured on day 7 by sabouraud dextrose agar diffusion method relative to control; format: functional; conditions: Ajello CBS 495.70, 168 h, read-out: GI; outline: as §1
[24] = system: Trichophyton mentagrophytes; test: Antifungal activity against Trichophyton mentagrophytes (Robin) Blanchard CBS 160.66 assessed as growth inhibition at 20 ug/ml measured on day 7 by sabouraud dextrose agar diffusion method relative to control; format: functional; conditions: (Robin) Blanchard CBS 160.66, 168 h, read-out: GI; outline: as §1
[25] = Antioxidant activity assessed as superoxide anion radical scavenging by photochemiluminescence method relative to trolox using formulation containing O/W; format: physicochemical
[26] = system: Trichophyton mentagrophytes; test: Antifungal activity against Trichophyton mentagrophytes (Robin) Blanchard CBS 160.66 assessed as growth inhibition at 100 ug/ml measured on day 7 by sabouraud dextrose agar diffusion method relative to control; format: functional; conditions: (Robin) Blanchard CBS 160.66, 168 h, read-out: GI; outline: as §1
Trichophyton violaceum [27] = test: Antifungal activity against Trichophyton violaceum Malmsten CBS 459.61 assessed as growth inhibition at 100 ug/ml measured on day 7 by sabouraud dextrose agar diffusion method relative to control; format: functional; conditions: Malmsten CBS 459.61, 168 h, read-out: GI; outline: as §1
Trichophyton tonsurans [28] = test: Antifungal activity against Trichophyton tonsurans Malmsten CBS 483.76 assessed as growth inhibition at 100 ug/ml measured on day 7 by sabouraud dextrose agar diffusion method relative to control; format: functional; conditions: Malmsten CBS 483.76, 168 h, read-out: GI; outline: as §1
K562 [29] = test: Induction of apoptosis in human K562 cells assessed as dead cells at 5 uM after 3 days by Annexin-V staining-based assay (reference value: 1.29%); format: functional
[30] = Antioxidant activity assessed as superoxide anion radical scavenging by photochemiluminescence method relative to trolox; format: physicochemical
Outline: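 Superoxide was generated photochemically from luminol under UV light (351 nm). Lag time (water-soluble, ACW) or integrated light emission over 180 s (lipid-soluble, ACL) was compared with a Trolox standard curve. Samples were centrifuged 5 min at 16000 g and diluted 1:40 in water (ACW) or methanol (ACL). Triplicate determinations.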

Epidermophyton floccosum [31] = test: Antifungal activity against Epidermophyton floccosum (Hartz) Langeron and Milochevitch CBS 358.93 assessed as growth inhibition at 100 ug/ml measured on day 7 by sabouraud dextrose agar diffusion method relative to control; format: functional; outline: as §1
K562 [32] = test: Induction of apoptosis in human K562 cells assessed as apoptotic cells at 5 uM after 3 days by Annexin-V staining-based assay (reference value: 11.37%); format: functional
[33] = Octanol-water partition coefficient, log P of the compound at 5 mg/20 ml after 30 mins by spectrophotometric analysis; format: physicochemical
Outline: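 Octanol and water (pH 6), 20 mL each, stirred 30 min at 25 °C, then centrifuged 10 min at 4,000 rpm. Compound concentration in each phase measured spectrophotometrically at 360 nm. LogP = log of the octanol/water concentration ratio.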

Trichophyton rubrum [34] = test: Antifungal activity against Trichophyton rubrum (Castellani) Sabouraud IHME 4321 assessed as growth inhibition at 100 ug/ml measured on day 7 by sabouraud dextrose agar diffusion method relative to control; format: functional; conditions: (Castellani) Sabouraud IHME 4321, 168 h, read-out: GI; outline: as §1

Sequence of Nuclear factor NF-kappa-B complex (Homo sapiens) (P19838 whole entry, looked up): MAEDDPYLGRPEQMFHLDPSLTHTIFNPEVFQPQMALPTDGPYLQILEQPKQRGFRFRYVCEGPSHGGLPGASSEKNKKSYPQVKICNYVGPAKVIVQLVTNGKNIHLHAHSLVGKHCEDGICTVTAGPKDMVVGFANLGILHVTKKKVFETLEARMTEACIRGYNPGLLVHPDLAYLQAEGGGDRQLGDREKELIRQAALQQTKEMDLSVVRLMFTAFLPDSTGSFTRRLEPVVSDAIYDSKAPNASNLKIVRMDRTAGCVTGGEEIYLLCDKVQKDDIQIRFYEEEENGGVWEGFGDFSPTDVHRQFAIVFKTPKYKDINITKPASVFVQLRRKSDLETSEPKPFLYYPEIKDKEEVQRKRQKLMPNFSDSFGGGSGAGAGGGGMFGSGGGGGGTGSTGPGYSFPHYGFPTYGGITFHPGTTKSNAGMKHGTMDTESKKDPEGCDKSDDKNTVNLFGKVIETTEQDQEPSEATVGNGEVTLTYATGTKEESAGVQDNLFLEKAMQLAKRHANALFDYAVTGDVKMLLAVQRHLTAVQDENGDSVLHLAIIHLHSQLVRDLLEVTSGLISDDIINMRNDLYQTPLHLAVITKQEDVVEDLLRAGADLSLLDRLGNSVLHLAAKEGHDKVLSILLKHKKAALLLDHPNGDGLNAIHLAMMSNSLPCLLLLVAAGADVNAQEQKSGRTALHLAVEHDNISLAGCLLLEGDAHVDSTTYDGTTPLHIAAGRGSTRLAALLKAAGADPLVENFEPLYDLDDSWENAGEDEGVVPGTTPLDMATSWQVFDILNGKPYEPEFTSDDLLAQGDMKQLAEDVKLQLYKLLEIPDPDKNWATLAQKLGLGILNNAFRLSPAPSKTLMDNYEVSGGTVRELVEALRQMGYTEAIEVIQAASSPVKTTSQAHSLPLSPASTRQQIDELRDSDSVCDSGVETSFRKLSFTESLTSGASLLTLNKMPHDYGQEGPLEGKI
Sequence of Nuclear factor NF-kappa-B complex (Homo sapiens) (Q00653 whole entry, looked up): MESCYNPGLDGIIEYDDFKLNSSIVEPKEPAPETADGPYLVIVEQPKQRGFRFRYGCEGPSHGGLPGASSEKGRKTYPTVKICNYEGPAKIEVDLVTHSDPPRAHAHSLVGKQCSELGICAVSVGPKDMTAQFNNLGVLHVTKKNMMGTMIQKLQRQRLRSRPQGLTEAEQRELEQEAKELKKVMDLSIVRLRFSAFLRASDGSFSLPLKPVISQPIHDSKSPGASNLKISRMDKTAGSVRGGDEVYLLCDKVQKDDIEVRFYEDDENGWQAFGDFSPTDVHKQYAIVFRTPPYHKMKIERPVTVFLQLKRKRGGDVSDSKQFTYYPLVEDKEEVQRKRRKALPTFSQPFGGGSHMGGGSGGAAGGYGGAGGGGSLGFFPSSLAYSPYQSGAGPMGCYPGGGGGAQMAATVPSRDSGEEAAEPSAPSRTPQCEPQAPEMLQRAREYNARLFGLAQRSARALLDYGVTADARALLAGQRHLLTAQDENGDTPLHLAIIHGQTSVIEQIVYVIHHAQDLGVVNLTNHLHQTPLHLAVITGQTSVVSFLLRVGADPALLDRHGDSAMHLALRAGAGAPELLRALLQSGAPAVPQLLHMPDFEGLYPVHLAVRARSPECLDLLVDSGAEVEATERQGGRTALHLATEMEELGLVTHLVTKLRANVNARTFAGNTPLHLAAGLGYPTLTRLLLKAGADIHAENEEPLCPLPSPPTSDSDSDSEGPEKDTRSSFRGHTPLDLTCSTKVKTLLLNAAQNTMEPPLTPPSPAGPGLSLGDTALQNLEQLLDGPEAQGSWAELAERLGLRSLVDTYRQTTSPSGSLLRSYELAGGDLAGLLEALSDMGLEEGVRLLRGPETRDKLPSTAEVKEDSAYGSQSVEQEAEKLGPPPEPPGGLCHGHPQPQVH
Sequence of Nuclear factor NF-kappa-B complex (Homo sapiens) (Q04206 whole entry, looked up): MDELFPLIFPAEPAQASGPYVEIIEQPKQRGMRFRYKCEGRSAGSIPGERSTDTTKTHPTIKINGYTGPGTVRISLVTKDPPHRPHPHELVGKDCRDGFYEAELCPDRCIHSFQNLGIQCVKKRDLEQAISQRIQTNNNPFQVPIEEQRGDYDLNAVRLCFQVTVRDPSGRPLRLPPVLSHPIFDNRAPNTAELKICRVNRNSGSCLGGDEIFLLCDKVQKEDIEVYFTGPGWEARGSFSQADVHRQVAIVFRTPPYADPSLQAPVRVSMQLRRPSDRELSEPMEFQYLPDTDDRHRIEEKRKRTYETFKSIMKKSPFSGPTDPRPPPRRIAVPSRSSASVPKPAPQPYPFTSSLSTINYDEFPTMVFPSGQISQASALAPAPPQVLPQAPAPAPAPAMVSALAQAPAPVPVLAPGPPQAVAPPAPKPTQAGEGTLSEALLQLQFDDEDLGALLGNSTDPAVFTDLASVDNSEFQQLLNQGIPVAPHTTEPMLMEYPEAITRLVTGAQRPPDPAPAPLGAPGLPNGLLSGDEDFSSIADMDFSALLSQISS

## CCC(=O)O[C@@H]1[C@@H](OC(=O)CC)[C@H](C)O[C@@H](OC[C@H]2O[C@@H](Oc3c(-c4ccc(O)c(O)c4)oc4cc(O)cc(O)c4c3=O)[C@H](OC(=O)CC)[C@@H](OC(=O)CC)[C@@H]2OC(=O)CC)[C@@H]1OC(=O)CC
[1]
  inhibition: Active
Nannizzia gypsea [2]
  inhibition of growth at 100 µg/mL: 7.9%
K562 [3]
  Activity: 11.64%
Trichophyton violaceum [4]
  inhibition of growth at 20 µg/mL: 10.7%
Epidermophyton floccosum [5]
  growth inhibition (GI): inactive
Nannizzia gypsea [6]
  inhibition of growth at 20 µg/mL: 1.9%
Nannizzia gypsea [7]
  inhibition of growth at 100 µg/mL: 9.9%
K562 [8]
  Activity: 15.82%
Trichophyton rubrum [9]
  inhibition of growth at 20 µg/mL: 3.5%
K562 [10]
  Activity: 12.35%
Paraphyton cookei [11]
  inhibition of growth at 100 µg/mL: 3.5%
K562 [12]
  Activity: 27.46%
K562 [13]
  IC50: 7.17 µM
[14]
  growth inhibition (GI): inactive
[15]
  growth inhibition (GI): 0%
Nannizzia gypsea [16]
  inhibition of growth at 20 µg/mL: 5.4%
K562 [17]
  Activity: 79.75%
K562 [18]
  Activity: 5.35%
K562 [19]
  Activity: 71.2%
Trichophyton tonsurans [20]
  inhibition of growth at 20 µg/mL: 5.4%
K562 [21]
  Activity: 1.34%
[22]
  Activity: 728.61 µmol/g
Paraphyton cookei [23]
  inhibition of growth at 20 µg/mL: 0.6%
[24]
  inhibition of growth at 20 µg/mL: 0%
[25]
  Activity: 3.81 µmol/g
[26]
  inhibition of growth at 100 µg/mL: 5.7%
Trichophyton violaceum [27]
  inhibition of growth at 100 µg/mL: 15.8%
Trichophyton tonsurans [28]
  inhibition of growth at 100 µg/mL: 17.8%
K562 [29]
  Activity: 2.55%
[30]
  Activity: 1232.67 µmol/g
Epidermophyton floccosum [31]
  growth inhibition (GI): inactive
K562 [32]
  Activity: 17.7%
[33]
  logP at 0.5 h: 1.09
Trichophyton rubrum [34]
  inhibition of growth at 100 µg/mL: 4.3%
